B1: Osa-1-4 twister ribozyme (parent)
chain: CCGCCUAACACUGCCAAUGCCGGUCCCAAGCCCGGAUAAAAGUGGAGGGGGCGG

Variants of: B1
Experiment: self-cleavage, relative activity (ratio to wild type); higher = more cleavage; co-transcriptional
Procedure, shortened: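 For each read, cleavage status was taken from whether upstream sequence was present. The reads came from an Oryza sativa twister ribozyme of 54 nucleotides, whose DNA template was synthesised with 97 % wild-type base and 1 % of each other base at the 48 positions downstream of the cleavage site. The template was transcribed in vitro at 37 °C for 2 h with co-transcriptional self-cleavage, and the RNA was reverse-transcribed using a template-switching oligonucleotide, PCR-amplified and deep-sequenced. Relative activity is the fraction cleaved normalised to wild type.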

Row | Variant | self-cleavage
1 | G23C G51A | 0.05
2 | G23C G51U | 0.03
3 | G23C G51C | 0.03
4 | G23U G54A | 0.09
5 | G23U G54U | 0.2
6 | G23U G54C | 0.08
7 | U24A U37C | 0.28
8 | U24A U37G | 0.49
9 | U24A U37A | 0.34
10 | G23U G53U | 0.06
11 | G23U G53A | 0.06
12 | G23U G53C | 0.03
13 | G22U G35A | 0.36
14 | G22U G35C | 0.11
15 | G22U G35U | 0.41
16 | G23U G44U | 0.06
17 | G23U G44A | 0.04
18 | G23U G44C | 0.05
19 | G22A G54U | 0.84
20 | G22A G54C | 0.82
21 | G22A G54A | 0.77
22 | G23U U12C | 0.04
23 | G23U U12A | 0.05
24 | G23U U12G | 0.05

Row | Variant | self-cleavage
25 | G23U G42U | 0.04
26 | G23U G42A | 0.05
27 | G23U G42C | 0.03
28 | G22U G48A | 0.04
29 | G22U G48U | 0.05
30 | G22U G48C | 0.06
31 | G23C G53U | 0.04
32 | G23C G53A | 0.04
33 | G23C G53C | 0.02
34 | G22U G30A | 0.03
35 | G22U G30U | 0.03
36 | G22U G30C | 0.04
37 | G22U U43A | 0.12
38 | G22U U43C | 0.1
39 | G22U U43G | 0.08
40 | G22U G42C | 0.07
41 | G22U G42U | 0.05
42 | G22U G42A | 0.08
43 | G22U U37A | 0.93
44 | G22U U37G | 0.92
45 | G22U U37C | 0.55
46 | G22A G48U | 0.08
47 | G22A G48C | 0.09
48 | G22A G48A | 0.08

Row | Variant | self-cleavage
49 | G23A G42C | 0.07
50 | G23A G42U | 0.05
51 | G23A G42A | 0.08
52 | G23A U37A | 0.77
53 | G23A U37C | 0.72
54 | G23A U37G | 0.78
55 | G22C G53U | 0.04
56 | G22C G53A | 0.06
57 | G22C G53C | 0.03
58 | G23C G50U | 0.05
59 | G23C G50A | 0.04
60 | G23C G50C | 0.04
61 | G22A G49U | 0.09
62 | G22A G49A | 0.12
63 | G22A G49C | 0.08
64 | G22U G53C | 0.05
65 | G22U G53U | 0.12
66 | G22U G53A | 0.1
67 | G23U G35A | 0.04
68 | G23U G35U | 0.05
69 | G23U G35C | 0.05
70 | G23U G49A | 0.03
71 | G23U G49U | 0.03
72 | G23U G49C | 0.03

Row | Variant | self-cleavage
73 | G22A G50U | 0.94
74 | G22A G50A | 1
75 | G22A G50C | 0.68
76 | G23C G30U | 0.02
77 | G23C G30A | 0.02
78 | G23C G30C | 0.02
79 | G22A U12A | 0.35
80 | G22A U12C | 0.21
81 | G22A U12G | 0.08
82 | G23A G45U | 0.06
83 | G23A G45A | 0.05
84 | G23A G45C | 0.05
85 | G22C G44C | 0.06
86 | G22C G44U | 0.07
87 | G22C G44A | 0.07
88 | G22A G53U | 0.14
89 | G22A G53C | 0.09
90 | G22A G53A | 0.51
91 | G22C U37C | 0.14
92 | G22C U37A | 0.14
93 | G22C U37G | 0.17
94 | G23C G45U | 0.03
95 | G23C G45C | 0.03
96 | G23C G45A | 0.04

Row | Variant | self-cleavage
97 | G23A G34U | 0.07
98 | G23A G34C | 0.07
99 | G23A G34A | 0.11
100 | G23U G50U | 0.06
101 | G23U G50C | 0.05
102 | G23U G50A | 0.05
103 | G23U G47C | 0.03
104 | G23U G47A | 0.03
105 | G23U G47U | 0.04
106 | G22C U12C | 0.07
107 | G22C U12G | 0.03
108 | G22C U12A | 0.05
109 | G22U G44U | 0.47
110 | G22U G44C | 0.81
111 | G22U G44A | 0.72
112 | G22C G30U | 0.02
113 | G22C G30C | 0.02
114 | G22C G30A | 0.03
115 | G22C U43A | 0.04
116 | G22C U43G | 0.04
117 | G22C U43C | 0.03
118 | U24G U37C | 0.02
119 | U24G U37A | 0.04
120 | U24G U37G | 0.04

Row | Variant | self-cleavage
121 | G23C | 0.05
122 | G23U | 0.18
123 | G23A | 0.8
124 | G23C U24A | 0.03
125 | G23C U24G | 0.01
126 | G23C U24C | 0.04
127 | G22C G47A | 0.03
128 | G22C G47U | 0.04
129 | G22C G47C | 0.02
130 | G22C G54C | 0.15
131 | G22C G54U | 0.16
132 | G22C G54A | 0.08
133 | G23C U43A | 0.05
134 | G23C U43C | 0.05
135 | G23C U43G | 0.06
136 | G23U U18C | 0.1
137 | G23U U18A | 0.1
138 | G23U U18G | 0.14
139 | G23U G51C | 0.04
140 | G23U G51U | 0.04
141 | G23U G51A | 0.05
142 | G23A G50A | 0.23
143 | G23A G50C | 0.14
144 | G23A G50U | 0.3

Row | Variant | self-cleavage
145 | G23A G54A | 0.2
146 | G23A G54C | 0.21
147 | G23A G54U | 0.41
148 | G22A U18G | 0.94
149 | G22A U18C | 0.98
150 | G22A U18A | 1.02
151 | G23A G47A | 0.07
152 | G23A G47C | 0.06
153 | G23A G47U | 0.06
154 | G23A U18C | 0.49
155 | G23A U18G | 0.38
156 | G23A U18A | 0.59
157 | G23A G51C | 0.07
158 | G23A G51A | 0.09
159 | G23A G51U | 0.08
160 | G23U G48U | 0.03
161 | G23U G48C | 0.03
162 | G23U G48A | 0.02
163 | U24G U43A | 0.03
164 | U24G U43C | 0.03
165 | G23C U12C | 0.04
166 | G23C U12A | 0.04
167 | G23C U12G | 0.04
